Assay results published in ChEMBL document CHEMBL3817843, “Understanding Oxadiazolothiazinone Biological Properties: Negative Inotropic Activity versus Cytochrome P450-Mediated Metabolism” (J Med Chem, 2016).

Legend:
[1] = system: Left cardiac atrium; assay: Negative inotropic activity in potassium depolarized guinea pig left atrium assessed as reduction in developed tension after 30 mins; assay type: functional; conditions: Cavia porcellus, 0.5 h
Summary of the method: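 Guinea pig left atria electrically driven at 1 Hz. EC50 taken from log concentration−response curves by Litchfield and Wilcoxon probit analysis, n = 6−7. Not calculated when the maximum effect was below 50%.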

[2] = system: Right cardiac atrium; assay: Negative chronotropic activity in potassium depolarized guinea pig right atrium assessed as reduction in atrial rate at 50 uM after 30 mins; assay type: functional, Cavia porcellus; set-up: scale not given: the % may be the effect or the level left
[3] = system: Aorta; assay: Vasorelaxant activity in potassium depolarized guinea pig aorta assessed as inhibition of calcium-induced contraction at 10^-4 M after 30 mins; assay type: functional, Cavia porcellus; set-up: scale not given: the % may be the effect or the level left
Summary of the method: (§1)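 Guinea pig aortic strips depolarized with K+ (80 mM). Calcium-induced contraction measured; inhibition expressed as percent change from control, n = 3−5.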

[4] = Relaxant activity in potassium depolarized guinea pig ileum longitudinal smooth muscle assessed as inhibition of calcium-induced contraction at 10^-5 M after 30 mins; assay type: functional, Cavia porcellus; set-up: scale not given: the % may be the effect or the level left
[5] = system: Left cardiac atrium; assay: Negative inotropic activity in potassium depolarized guinea pig left atrium assessed as reduction in developed tension at 5 uM after 30 mins; assay type: functional, Cavia porcellus; set-up: scale not given: the % may be the effect or the level left
[6] = system: Liver microsome; assay: Stability in human liver microsomes at 1 uM after 2 to 60 mins by LC-MS analysis in absence of NADPH
[7] = biological target: Cytochrome P450 2C9 (Homo sapiens, UniProt P11712); assay: Inhibition of CYP2C9 in human liver microsomes using tolbutamide as substrate after 20 mins by LC-MS analysis
Cytochrome P450 2C9, sequence (P11712 whole entry): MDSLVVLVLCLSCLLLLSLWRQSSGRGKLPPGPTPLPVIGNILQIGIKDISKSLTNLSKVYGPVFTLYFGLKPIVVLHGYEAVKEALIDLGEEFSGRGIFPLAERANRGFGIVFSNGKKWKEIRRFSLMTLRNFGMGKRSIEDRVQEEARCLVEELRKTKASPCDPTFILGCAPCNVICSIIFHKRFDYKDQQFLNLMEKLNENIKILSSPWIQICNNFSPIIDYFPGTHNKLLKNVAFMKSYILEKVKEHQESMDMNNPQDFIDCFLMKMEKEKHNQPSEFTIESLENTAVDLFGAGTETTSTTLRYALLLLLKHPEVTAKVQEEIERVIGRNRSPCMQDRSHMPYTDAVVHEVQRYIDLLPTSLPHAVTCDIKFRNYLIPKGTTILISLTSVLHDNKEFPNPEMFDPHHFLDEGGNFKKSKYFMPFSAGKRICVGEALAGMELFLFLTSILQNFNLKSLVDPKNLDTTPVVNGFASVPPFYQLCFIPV

[8] = Relaxant activity in potassium depolarized guinea pig ileum longitudinal smooth muscle assessed as inhibition of calcium-induced contraction after 30 mins; assay type: functional, tissue-based; conditions: Cavia porcellus, 0.5 h
[9] = Relaxant activity in potassium depolarized guinea pig ileum longitudinal smooth muscle assessed as inhibition of calcium-induced contraction at 0.05 uM after 30 mins; assay type: functional, Cavia porcellus; set-up: scale not given: the % may be the effect or the level left
[10] = biological target: Cytochrome P450 2D6 (Homo sapiens, UniProt P10635); assay: Inhibition of CYP2D6 in human liver microsomes using dextromethorphan as substrate after 10 mins by LC-MS analysis
Cytochrome P450 2D6, sequence (P10635 whole entry): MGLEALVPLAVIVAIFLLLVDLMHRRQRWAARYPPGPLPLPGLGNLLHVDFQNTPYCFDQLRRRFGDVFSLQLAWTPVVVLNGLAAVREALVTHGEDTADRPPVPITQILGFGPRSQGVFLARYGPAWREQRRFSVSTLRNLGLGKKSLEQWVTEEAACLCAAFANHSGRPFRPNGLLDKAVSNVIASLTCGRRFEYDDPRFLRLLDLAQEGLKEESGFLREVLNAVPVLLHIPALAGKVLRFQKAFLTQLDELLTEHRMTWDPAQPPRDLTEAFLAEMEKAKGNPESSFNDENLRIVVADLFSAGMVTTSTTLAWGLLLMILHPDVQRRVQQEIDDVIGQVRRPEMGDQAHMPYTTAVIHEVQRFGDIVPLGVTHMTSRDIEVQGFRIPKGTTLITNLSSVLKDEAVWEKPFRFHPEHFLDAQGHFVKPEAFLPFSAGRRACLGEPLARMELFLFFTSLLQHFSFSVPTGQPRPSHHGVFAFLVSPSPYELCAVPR

[11] = biological target: Cytochrome P450 2C19 (Homo sapiens, UniProt P33261); assay: Inhibition of CYP2C19 in human liver microsomes using (S)-mephenytoin as substrate after 40 mins by LC-MS analysis
Cytochrome P450 2C19, sequence (P33261 whole entry): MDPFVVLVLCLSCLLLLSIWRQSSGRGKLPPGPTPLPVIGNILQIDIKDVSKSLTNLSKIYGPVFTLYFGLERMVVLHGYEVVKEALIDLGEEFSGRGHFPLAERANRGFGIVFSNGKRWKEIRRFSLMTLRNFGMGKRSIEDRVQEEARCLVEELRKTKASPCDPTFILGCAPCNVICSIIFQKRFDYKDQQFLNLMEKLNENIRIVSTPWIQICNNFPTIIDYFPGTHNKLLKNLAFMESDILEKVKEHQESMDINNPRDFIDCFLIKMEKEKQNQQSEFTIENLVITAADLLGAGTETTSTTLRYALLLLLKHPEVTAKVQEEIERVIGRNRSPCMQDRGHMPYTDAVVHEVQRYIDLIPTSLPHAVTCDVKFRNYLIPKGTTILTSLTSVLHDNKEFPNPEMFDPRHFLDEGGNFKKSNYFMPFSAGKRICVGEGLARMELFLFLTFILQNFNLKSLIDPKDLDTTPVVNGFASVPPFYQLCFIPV

[12] = biological target: T1, Cytochrome P450 1A2 (Homo sapiens, UniProt P05177); assay: Inhibition of CYP1A2 in human liver microsomes using phenacetin as substrate after 30 mins by LC-MS analysis
T1 sequence (P05177 whole entry): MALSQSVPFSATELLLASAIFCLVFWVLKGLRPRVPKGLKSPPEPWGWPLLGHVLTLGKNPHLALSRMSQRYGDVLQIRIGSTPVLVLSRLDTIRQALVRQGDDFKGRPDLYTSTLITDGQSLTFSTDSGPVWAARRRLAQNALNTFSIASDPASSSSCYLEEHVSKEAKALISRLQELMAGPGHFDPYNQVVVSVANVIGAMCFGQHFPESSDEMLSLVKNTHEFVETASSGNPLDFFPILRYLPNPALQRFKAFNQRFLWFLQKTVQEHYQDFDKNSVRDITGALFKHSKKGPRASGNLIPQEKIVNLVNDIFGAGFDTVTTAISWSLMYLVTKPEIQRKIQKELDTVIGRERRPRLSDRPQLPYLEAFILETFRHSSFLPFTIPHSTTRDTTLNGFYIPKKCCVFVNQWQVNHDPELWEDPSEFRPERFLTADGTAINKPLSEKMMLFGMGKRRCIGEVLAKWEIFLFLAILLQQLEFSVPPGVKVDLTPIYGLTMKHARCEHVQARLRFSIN

[13] = in vitro; conditions: human, liver microsomes
[14] = Half life in human liver microsomes assessed as CYP-mediated compound degradation at 1 uM by LC-MS analysis
[15] = system: Left cardiac atrium; assay: Negative inotropic activity in potassium depolarized guinea pig left atrium assessed as reduction in developed tension at 10^-6 M after 30 mins; assay type: functional, Cavia porcellus; set-up: scale not given: the % may be the effect or the level left
[16] = system: Left cardiac atrium; assay: Potency index, ratio of diltiazem EC50 to compound EC50 for negative inotropic activity against potassium depolarized guinea pig left atrium
[17] = system: Left cardiac atrium; assay: Negative inotropic activity in potassium depolarized guinea pig left atrium assessed as reduction in developed tension at 10^-5 M after 30 mins; assay type: functional, Cavia porcellus; set-up: scale not given: the % may be the effect or the level left
[18] = system: Aorta; assay: Vasorelaxant activity in potassium depolarized guinea pig aorta assessed as inhibition of calcium-induced contraction at 50 uM after 30 mins; assay type: functional, Cavia porcellus; set-up: scale not given: the % may be the effect or the level left; summary of the method: as §1

Row | Compound | EC50 [1] [µM] | Activity [2] [%] | Activity [3] [%] | Activity [4] [%] | Activity [5] [%] | Stability [6] | IC50 [7] [µM] | IC50 [8] [µM] | Activity [9] [%] | IC50 [10] [µM] | IC50 [11] [µM] | IC50 [12] [µM] | microsomal CLint at 1 µM [13] [µL/min/mg] | half-life at 1 µM [14] [min] | Activity [15] [%] | Ratio EC50 [16] | Activity [17] [%] | Activity [18] [%]
1 | CCOC1(c2cccc(OC)c2)SC=C(C)n2c1noc2=O (stereo not drawn) | 0.038 | 2 | 31 | 43 | 71 | – | – | – | – | – | – | – | – | – | – | – | – | –
2 | CCOC1(c2ccc(OC)cc2)SC=C(C)n2c1noc2=O (stereo not drawn) | 0.022 | 3 | 29 | – | – | Stable | 13.6 | 0.017 | 86 | 12.5 | 2.5 | 5.2 | 278 | 6 | 76 | – | – | –
3 | CC1=CSC(O)(c2ccccc2)c2noc(=O)n21 (stereo not drawn) | 0.23 | 14 | – | – | – | – | – | – | – | – | – | – | – | – | – | 3.4 | 95 | 4
